The source made the active and inactive calls. The calls are words filed in the database; no cut-off is given here.
What was measured:
Cryptosporidium parvum [1] = experiment: Effect on infection of HCT8 cells by Cryptosporidium parvum […] isolated from mouse treated with 134 mg/kg/day for 7 days assessed as viability of […]; format: functional, organism-based
In short: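 Oocysts were recovered from TCR-α-deficient mice that had been infected, then treated with 134 mg/kg once daily for 7 days. Viability was judged by whether the oocysts could establish infection in an HCT-8 cell monolayer in vitro.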

Cryptosporidium parvum [2] = experiment: Prevention of Cryptosporidium parvum infection in TCR alpha deficient-mouse pretreated with 50 mg/kg/day, po for 2 days prior to oocyst infection and continued for 5 days; format: functional, organism-based
In short: (§1)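 Suckling TCR-α-deficient mice (6–8 per group) were treated once daily for 2 days, challenged with 2 × 10^4 oocysts, and treated for 5 more days at the same dose (20 or 50 mg/kg). Controls received PBS. Fecal oocyst shedding was checked 10 days after treatment by carbol fuchsin smear. Ileal and cecal H&E sections were scored 0–2 and analyzed by Fisher's exact test and ANOVA.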

Cryptosporidium parvum [3] = experiment: Anticryptosporidial activity against Cryptosporidium parvum infected TCR alpha deficient-mouse assessed as prevention of oocyst shedding at 134 mg/kg/day after 7 days; format: functional
In short: (§2)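 Seven-day-old TCR-α-deficient mice were gavaged with 2 × 10^4 oocysts, and infection was confirmed in feces one week later. Treatment ran for 7 days: 20 or 134 mg/kg once daily, or 16 mg/kg twice daily. Controls received PBS. Seven days after treatment, fecal smears were stained with carbol fuchsin and scored for oocysts (×400). Ileal and cecal H&E sections were scored 0–2. Shedding was compared by Fisher's exact test.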

Cryptosporidium parvum [4] = experiment: Anticryptosporidial activity against Cryptosporidium parvum infected TCR alpha deficient-mouse assessed as prevention of oocyst shedding at 20 mg/kg/day after 7 days; format: functional; in short: as §2
Mus musculus [5] = experiment: Activity of intestinal epithelial SSAT in Swiss-Webster mouse at 0.2 mg, ip after 48 hrs; format: functional
In short: (§3)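 Intestinal homogenates came from Swiss-Webster mice given CGC-11157 once daily (20 mg/kg p.o. or 2 mg/kg i.p.) and killed at 48, 72 or 96 h. SSAT was measured as [1-14C]acetyl-CoA incorporation into monoacetylspermine in Bicine (pH 8.0), with 16.5 μM labeled plus 1 mM acetyl-CoA, 2 mM spermine and 100 μg protein, 60 min at 37°C. Products were bound on cellulose phosphate discs and counted. Results are in nmol/min/mg protein ± SD.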

Mus musculus [6] = experiment: Activity of intestinal epithelial SSAT in Swiss-Webster mouse at […], ip after 72 hrs; format: functional; in short: as §3
Mus musculus [7] = experiment: Activity of intestinal epithelial SSAT in Swiss-Webster mouse at […], ip after 96 hrs; format: functional; in short: as §3
Mus musculus [8] = experiment: Activity of intestinal epithelial ODC in Swiss-Webster mouse at 0.2 mg, ip after 48 hrs; format: functional
In short: (§4)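 Swiss-Webster mice were dosed with CGC-11157 once daily at 20 mg/kg p.o. by feeding needle or 2 mg/kg i.p. They were killed at 48, 72 or 96 h. Intestines were washed in PBS (pH 6.7) and homogenized on ice in 40 mM Tris-HCl (pH 6.7). ODC was measured as 14CO2 trapped from L-[14C]ornithine in 0.2 M acetate (pH 6.5), 60 μM pyridoxal phosphate, 3 mg/ml BSA and 125 μg protein, 30 min at 37°C. Results are in nmol/min/mg protein ± SD.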

Mus musculus [9] = experiment: Activity of intestinal epithelial ODC in Swiss-Webster mouse at 0.2 mg, ip after 72 hrs; format: functional; in short: as §4
Mus musculus [10] = experiment: Activity of intestinal epithelial ODC in Swiss-Webster mouse at […], ip after 96 hrs; format: functional; in short: as §4
Mus musculus [11] = experiment: Ratio of intestinal epithelial ODC activity to SSAT activity in Swiss-Webster mouse at 0.2 mg, ip after 48 hrs; format: functional
In short: (§5)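 The ratio was calculated from ODC (14CO2 release from [14C]ornithine) and SSAT (acetylation of spermine by [14C]acetyl-CoA) specific activities. Both were measured in intestinal homogenates from Swiss-Webster mice dosed once daily with CGC-11157 p.o. or i.p. and sampled at 48, 72 or 96 h.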

Mus musculus [12] = experiment: Ratio of intestinal epithelial ODC activity to SSAT activity in Swiss-Webster mouse at 0.2 mg, ip after 72 hrs; format: functional; in short: as §5
Mus musculus [13] = experiment: Ratio of intestinal epithelial ODC activity to SSAT activity in Swiss-Webster mouse at 0.2 mg, ip after 96 hrs; format: functional; in short: as §5
Mus musculus [14] = experiment: Ratio of intestinal epithelial ODC activity to SSAT activity in Swiss-Webster mouse at 2 mg, po after 48 hrs; format: functional; in short: as §5
Mus musculus [15] = experiment: Ratio of intestinal epithelial ODC activity to SSAT activity in Swiss-Webster mouse at 2 mg, po after 72 hrs; format: functional; in short: as §5
Mus musculus [16] = experiment: Ratio of intestinal epithelial ODC activity to SSAT activity in Swiss-Webster mouse at 2 mg, po after 96 hrs; format: functional; in short: as §5
Cryptosporidium parvum [17] = experiment: Prevention of Cryptosporidium parvum infection in TCR alpha deficient-mouse pretreated with 20 mg/kgday, po for 2 days prior to oocyst infection and continued for 5 days; format: functional; conditions: dose 20 mg/kg; in short: as §1
Cryptosporidium parvum [18] = experiment: Anticryptosporidial activity against Cryptosporidium parvum infected TCR alpha deficient-mouse assessed as prevention of oocyst shedding at 16 mg/kg twice a day after 7 days; format: functional; in short: as §2

CCNCCCCNCCCCNCCCCNCCCCNC/C=C/CNCCCCNCCCCNCCCCNCCCCNCC
Activity (Cryptosporidium parvum [1]): inactive

CCNCCCNC/C=C\CNCCCNCC
Activity (Cryptosporidium parvum [2]): Active
Activity (Cryptosporidium parvum [3]): Toxic

NCCCC(N)(C(=O)O)C(F)F (racemic) [EFLORNITHINE]
Activity (Cryptosporidium parvum [4]): 33%

CCNCCCCNCCCCNCCCCNC/C=C\CNCCCCNCCCCNCCCCNCC
Activity (Mus musculus [5]): 0.081 nmol/mg/min
Activity (Mus musculus [6]): 0.034 nmol/mg/min
Activity (Mus musculus [7]): 0.04 nmol/mg/min
Activity (Mus musculus [8]): 0.079 nmol/mg/min
Activity (Mus musculus [9]): 0.034 nmol/mg/min
Activity (Mus musculus [10]): 0.16 nmol/mg/min
Ratio (Mus musculus [11]): 0.97
Ratio (Mus musculus [12]): 1
Ratio (Mus musculus [13]): 4
Ratio (Mus musculus [14]): 0.99
Ratio (Mus musculus [15]): 1.55
Ratio (Mus musculus [16]): 2.9
Activity (Cryptosporidium parvum [17]): 50%
Activity (Cryptosporidium parvum [4]): 50%
Activity (Cryptosporidium parvum [18]): 50%

— ChEMBL document CHEMBL1147096, “Activities of DL-alpha-difluoromethylarginine and polyamine analogues against Cryptosporidium parvum infection in a T-cell receptor alpha-deficient mouse model” (2007)
